Shown are actives, neighbours in structure and some others; about 2.3% of the full set was active somewhere.
Fam108B inh = mouse Fam108B serine hydrolase inhibitors, primary screen, counter-screen for RBBP9 inhibitor project, biochemical, fluorescence polarization; recombinant Fam108B, FP-Rh probe fluorescence polarization; inhibition, % at 9.51 µM; 300,000 compounds, 0.33% hits;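 active = inhibition above the screen mean inhibition plus 3 SD, computed separately per campaign, cut at about 18% in these data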;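 also: inhibitors lower polarization as less probe binds the enzyme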
GSTO1 counter = inhibitors of recombinant GSTO1, primary screen, counter-screen for RBBP9 inhibitor project, biochemical, fluorescence polarization; Glutathione S-transferase omega-1 (Homo sapiens), P78417; activity-based probe fluorescence polarization; inhibition, % at 5.96 µM; 300,000 compounds, 1.1% hits; AID 1974, 2009;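 active = inhibition above the campaign mean inhibition plus 3 SD, cut at about 35% in these data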
PAD4 FP inh = human PAD4 inhibitors, primary screen, biochemical, fluorescence polarization, 1536-well format; inhibition, % at 6.36 µM; recombinant PAD4, RCA probe fluorescence polarization; Protein-arginine deiminase type-4 (Homo sapiens), Q9UM07; AID 485272, 2010; 330,000 compounds, 0.41% hits;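 active = percent inhibition above a cutoff equal to the mean of all tested compounds plus 3 SD, cut at about 15% in these data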
PRMT1 inh = PRMT1 methyltransferase inhibitors, primary screen, biochemical, fluorescence polarization; recombinant PRMT1, activity-based probe fluorescence polarization; inhibition, % at 2.79 µM; Protein arginine N-methyltransferase 1 (Homo sapiens), Q99873; 370,000 compounds, 1.3% hits;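 active = inhibition above about 21% made by adding two undisclosed values, limit read from the data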
Target sequence (Q99873 whole entry, looked up): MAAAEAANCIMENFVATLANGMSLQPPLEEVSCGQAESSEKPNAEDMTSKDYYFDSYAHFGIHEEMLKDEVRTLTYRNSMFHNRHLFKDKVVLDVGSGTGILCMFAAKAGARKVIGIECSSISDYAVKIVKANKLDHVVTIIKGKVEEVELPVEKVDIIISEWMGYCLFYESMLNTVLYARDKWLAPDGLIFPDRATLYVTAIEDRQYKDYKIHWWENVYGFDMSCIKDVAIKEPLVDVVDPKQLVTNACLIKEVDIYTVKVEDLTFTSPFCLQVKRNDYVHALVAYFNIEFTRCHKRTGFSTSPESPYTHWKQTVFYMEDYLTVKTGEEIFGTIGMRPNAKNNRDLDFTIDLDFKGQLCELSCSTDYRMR
PME-1 primary = PME-1 inhibitors via competitive probe labeling, primary screen, biochemical, fluorescence polarization, FP-Rh probe, HTS. Protein phosphatase methylesterase 1 (Homo sapiens), Q9Y570. recombinant PME-1. inhibition, % at 5.9 µM. 320,000 compounds, 0.53% hits. AID 2130, 2009;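 active = inhibition above the campaign mean of all compounds plus 3 SD, cut at about 26% in these data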;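 also: competitive labeling of PME-1 active site by serine hydrolase directed probe; inhibitors block probe labeling so polarization falls and inhibition rises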
RBBP9 inh = human RBBP9 inhibitors, primary screen, biochemical, fluorescence polarization, FP-Rh probe, HTS. Serine hydrolase RBBP9 (Homo sapiens), O75884. recombinant RBBP9. inhibition, % at 7.94 µM. 220,000 compounds, 0.2% hits;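 active = inhibition above the campaign mean of all tested compounds plus 3 SD, cut at about 14% in these data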
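system = RBBP9 protein | input = RBBP9 at 2.5 µM in dispensed solution, before mixing | measured by = fluorescence polarization (mP), excitation 525 nm, emission 598 nm | incubation = enzyme-compound preincubation 30 min, then probe labeling 45 min, 25 °C | buffer or medium = Tris-NaCl-Pluronic buffer, pH 8.0 | compound = single dose 7.94 µM | also added = FP-Rh probe, 375 nM dispensing solution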
Numbers stand for hits; - = inactive; . = not tested or not shown; ! = repeats disagree.

SMILES | Fam108B inh | GSTO1 counter | PAD4 FP inh | PRMT1 inh | PME-1 primary | RBBP9 inh
CCc1nnc(NC(=O)CSc2nnc(COc3cccc(C)c3)o2)s1 | - | 35 | - | - | - | -
COc1ccc(/C=C2/SC(c3ccc(C)cc3)=NC2=O)cc1OC | - | - | - | 24 | - | -
CN(C)c1ccc(CNC(=O)CN(C)S(=O)(=O)c2cccc3cccnc23)cc1 | - | - | - | - | 33.3 | -
CN(C)NC(=S)NC(=O)C12CC3CC(CC(C3)C1)C2 | - | - | - | - | - | -
CC(=O)c1cc2c(O)c(O)ccc2o1 | - | 37 | - | - | - | -
CCN1CC=C2C(C#N)=C(N)C(C#N)(C#N)C(c3cc(Cl)ccc3Cl)C2C1 (centres undefined) | - | - | 22.3 | 24.7 | - | -
COc1ccc(CC(=S)N2CCOCC2)cc1 | - | - | - | - | - | -
CC1=CC(C)(C)N(C(=O)C(C)N2C(=O)c3ccccc3C2=O)c2c(C)cc(C)cc21 (centres undefined) | . | . | . | . | . | -
CCCCn1c(SCC(N)=O)nc2c(sc3ccccc32)c1=O | - | 50.2 | - | - | - | -
O=C1CC(c2cccs2)Sc2nc3ccccc3n21 (centres undefined) | - | - | - | - | - | -
COc1ccc(NC(=O)CCl)cn1 | - | 56.4 | - | . | - | -
CCc1ccccc1NC(=O)CC(=O)Nc1ccccc1CC | - | - | - | - | - | .
COc1ccc(C(=O)NCCCn2ccnc2)cc1[N+](=O)[O-] | - | - | - | - | - | -
COc1cc(-c2nnc(SCc3cccnc3)n2C)cc(OC)c1O | - | - | - | - | - | -
COc1ccc(NC(=O)/C(Cl)=C(/Cl)S(=O)(=O)Cc2ccccc2)cn1 | . | . | . | 23.5 | . | -
Oc1ccc(O)c(Cc2nc3ccccc3[nH]2)c1 | - | 70.0 | - | 30.2 | - | -
Cc1csc(NC(=O)C2CCCN(S(=O)(=O)c3ccc(Br)s3)C2)n1 (centres undefined) | - | 46 | - | - | - | -
O=C1C(Cl)=C(N2CCOCC2)C(=O)N1c1ccc(Br)cc1 | - | - | - | 25.3 | - | .
Cc1[nH]c2ccccc2c1SCC(=O)O | - | - | - | - | - | -
COc1ccc(CCN2C(=O)CC(NNC(=O)c3ccc(F)cc3)C2=O)cc1OC (centres undefined) | - | - | - | - | - | -
COc1ccc(-c2nn(-c3ccccc3)cc2/C=C(\C#N)S(=O)(=O)c2ccccc2)cc1OC | - | - | - | - | - | -
CCN(CC)C(=O)CSc1nc2ccccc2c(=O)n1-c1cccc(OC)c1 | - | - | - | - | - | -
Cc1ccc(CNC(=O)/C(C#N)=C\c2ccc(N(C)C)cc2)cc1 | - | - | - | . | 27 | -
O=C(NCc1ccccc1)C1CCN(S(=O)(=O)c2ccc(Cl)cc2)CC1 | - | - | - | - | 44.5 | -
COC(=O)CCCC1=CC2=CC(=O)C(C)(OC(=O)c3cccs3)C(=O)C2=CO1 (centres undefined) | - | 39 | - | . | - | .
SMILES | Fam108B inh | GSTO1 counter | PAD4 FP inh | PRMT1 inh | PME-1 primary | RBBP9 inh
CC(C)OC(=O)c1sc2nc(-c3ccccc3)ccc2c1N | - | - | - | - | - | -
O=C1OC(/C(=C\Nc2ccc(F)cc2F)[N+](=O)[O-])c2ccccc21 (centres undefined) | - | - | - | - | - | -
N#Cc1cc2ccccc2nc1SCC(=O)Nc1ccccc1N1CCOCC1 | - | - | - | - | 30 | -
O=c1ccsc2ccccc12 | . | . | . | - | . | .
CCCc1cc(=O)[nH]c(SCC(=O)NC(=O)c2ccccc2)n1 | - | - | - | . | - | -
CC(C)=CCC/C(C)=C/CC/C(C)=C/CC/C(C)=C/CC1=C(C)C(=O)c2ccccc2C1=O | - | - | - | - | - | .
CCOC(=O)c1ccc(NC(=O)NC2CC3CCC(C2)N3Cc2nnnn2Cc2ccco2)cc1 (centres undefined) | - | - | - | 23 | - | -
O=c1[nH]c(N/N=C\c2ccc3c(c2)OCO3)nc2ccccc12 | - | - | - | - | 29 | -
CSc1ccc(CNc2ccccc2)cc1 | - | - | - | . | - | -

Source: PubChem (The Scripps Research Institute Molecular Screening Center)
